Assay results: ChEMBL document CHEMBL1126279, “Antiallergic and cytoprotective activity of new N-phenylbenzamido acid derivatives” (1992)
Active and inactive are the calls of the source. The rule behind the calls is not given here.

What was measured:
Rattus norvegicus [1] = assay: Cytoprotective activity against ethanol-induced gastric lesions in male conscious rats; Inactive.; type: functional, organism-based; conditions: Stomach
In short: (§1)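 Male rats (140–160 g) were fasted 24 h with water allowed. Lesions were induced by 1.5 mL oral absolute ethanol. Drugs were given iv (5 mL/kg) as sodium salt in saline, 15 min before. Stomachs were scored blind at 1 h for necrotic lesion length categories and counts (lesion index). Each agent was given at ≥3 doses, groups of five. % effect vs control was computed, and ID50 came from log-dose regression.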

Rattus norvegicus [2] = species on record: Rattus norvegicus; assay: Inhibition of rat passive cutaneous anaphylaxis reaction; Inactive.; type: functional, organism-based
In short: (§2)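 IgE antiserum was raised in male Sprague-Dawley rats by im ovalbumin (25 mg) in Bordetella pertussis suspension, and sera were pooled 14 days later. Naive young rats received 0.05 mL antiserum intradermally at two back sites. After 24 h they were challenged iv with saline containing egg albumin plus Evans blue and killed 30 min later to measure wheal axes. Compounds were given as sodium salt in saline, im, 15 min pre-challenge, at ≥3 doses (n ≥ 15). ID50 was derived by log-dose regression with p = 0.05 fiducial limits.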

Rattus norvegicus [3] = assay: Cytoprotective activity against ethanol-induced gastric lesions in male conscious rats; type: functional; conditions: Stomach, read-out: ID50 (the source's name); in short: as §1
Rattus norvegicus [4] = species on record: Rattus norvegicus; assay: Compound was evaluated for antiallergic activity against rat passive cutaneous anaphylaxis (PCA); type: functional; conditions: read-out: ID50 (the source's name); in short: as §2
Rattus norvegicus [5] = assay: Antiallergic activity against rat passive cutaneous anaphylaxis (PCA) reaction induced by 25 mg/kg of ovalbumin given iv (bolus).; type: functional; conditions: read-out: ID50 (the source's name)
Rattus norvegicus [6] = assay: Antiallergic activity against rat passive cutaneous anaphylaxis (PCA) reaction induced by 25 mg/kg of ovalbumin given iv(bolus); type: functional; conditions: read-out: ID50 (the source's name)
Rattus norvegicus [7] = assay: Compound was evaluated for cytoprotective activity against acetic acid-induced gastric lesions in male conscious rats; type: functional; conditions: Stomach, read-out: ID50 (the source's name)
In short: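 Under ether anesthesia, 50 µL of 30% acetic acid was injected into the gastric submucosa of fasted male rats (140–160 g). Drugs were given im at −0.5, 4 and 21 h. […] Agents were given at five dose levels in groups of five, or in duplicate at 100 mg/kg.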

Rattus norvegicus [8] = assay: Compound was evaluated for cytoprotective activity against sodium chloride-induced gastric lesions in male conscious rats; type: functional; conditions: Stomach, read-out: ID50 (the source's name)
In short: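 Male rats (140–160 g) were fasted 24 h. Lesions were induced by oral 1.5 mL/animal 25% (w/v) NaCl. Drugs were given iv (5 mL/kg) 15 min before. Stomachs were scored blind at 1 h by lesion index, and % effect vs control was calculated. Some agents were given at five dose levels in groups of five; others in duplicate at 30 and 100 mg/kg. ID50 came from log-dose regression.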

Rattus norvegicus [9] = assay: Compound was evaluated for cytoprotective activity against glucose-induced gastric lesions in male conscious rats; type: functional; conditions: Stomach, read-out: ID50 (the source's name)
In short: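 Male rats (180–200 g) were fasted 24 h, then fed solely an aqueous glucose liquid meal. Drugs were given sc twice daily for 9 days. Lesions were scored by number of necrotic lesions and extent of impaired rumen area, and % effect vs control was calculated. Agents were given at four dose levels in groups of five in duplicate, or in duplicate at 100 mg/kg.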

With `O=C(O)c1cc(NC(=O)c2ccccc2)cc(C(=O)O)c1` the ID50 (Rattus norvegicus [1]) was “inactive” and the ID50 (Rattus norvegicus [2]) was “inactive”.
`CCCc1ccc(C(=O)Nc2cc(C(=O)O)cc(C(=O)O)c2)cc1` was tested, and the ED50 (Rattus norvegicus [3]) was 94.2 mg/kg and the ED50 (Rattus norvegicus [4]) was 6.7 mg/kg.
With `O=C(O)c1ccc(C(=O)O)c(NC(=O)c2ccc(-c3nn[nH]n3)cc2)c1` the ED50 (Rattus norvegicus [3]) was 31.1 mg/kg and the ED50 (Rattus norvegicus [5]) was 1.2 mg/kg.
`N#Cc1ccc(C(=O)Nc2ccc(C(=O)O)c(C(=O)O)c2)cc1` was tested, and the ID50 (Rattus norvegicus [1]) was “inactive” and the ED50 (Rattus norvegicus [5]) was 10.1 mg/kg.
`O=C(O)c1cc(NC(=O)c2ccc([N+](=O)[O-])cc2)cc(C(=O)O)c1` was tested, and the ED50 (Rattus norvegicus [3]) was 61.1 mg/kg and the ED50 (Rattus norvegicus [5]) was 9.8 mg/kg.
With `O=C(Nc1ccccc1)c1ccc(-c2nn[nH]n2)cc1` the ED50 (Rattus norvegicus [3]) was 40 mg/kg and the ED50 (Rattus norvegicus [5]) was 8.4 mg/kg.
`O=C(Nc1cccc(-c2nn[nH]n2)c1)c1ccc(-c2nn[nH]n2)cc1` was tested, and the ED50 (Rattus norvegicus [3]) was 1.1 mg/kg and the ED50 (Rattus norvegicus [5]) was 0.03 mg/kg.
For `O=C(Nc1ccc(C(=O)O)c(C(=O)O)c1)c1ccc([N+](=O)[O-])cc1`, the ID50 (Rattus norvegicus [1]) was “inactive” and the ED50 (Rattus norvegicus [5]) was 13.2 mg/kg.
`N#Cc1ccc(C(=O)Nc2ccc(C(=O)O)cc2)cc1` was tested, and the ID50 (Rattus norvegicus [1]) was “inactive” and the ID50 (Rattus norvegicus [2]) was “inactive”.
`O=C(O)c1cc(NC(=O)c2ccc(O)c(O)c2)cc(C(=O)O)c1` was tested, and the ID50 (Rattus norvegicus [1]) was “inactive” and the ID50 (Rattus norvegicus [2]) was “inactive”.
Work on `CCCCc1ccc(C(=O)Nc2cc(C(=O)O)cc(C(=O)O)c2)cc1` yielded an ED50 (Rattus norvegicus [3]) of 91.9 mg/kg and an ED50 (Rattus norvegicus [5]) of 12.3 mg/kg.
In the case of `N#Cc1ccc(C(=O)Nc2cc(C(=O)O)cc(C(=O)O)c2)cc1`, the ED50 (Rattus norvegicus [3]) is reported as 32.1 mg/kg and the ED50 (Rattus norvegicus [5]) is reported as 1.7 mg/kg.
For `O=C(O)c1ccc(NC(=O)c2ccc(C(=O)O)cc2)cc1`, the ED50 (Rattus norvegicus [3]) was 54.3 mg/kg and the ED50 (Rattus norvegicus [5]) was 25.4 mg/kg.
In the case of `COc1ccc(C(=O)Nc2cc(C(=O)O)cc(C(=O)O)c2)cc1`, the ID50 (Rattus norvegicus [1]) is reported as “inactive” and the ID50 (Rattus norvegicus [2]) is reported as “inactive”.
In the case of `O=C(Nc1ccccc1-c1nn[nH]n1)c1cccc(-c2nn[nH]n2)c1`, the ED50 (Rattus norvegicus [3]) is reported as 9.7 mg/kg and the ED50 (Rattus norvegicus [6]) is reported as 1.4 mg/kg.
With `O=C(O)c1cc(NC(=O)c2ccc(Cl)cc2Cl)cc(C(=O)O)c1` the ED50 (Rattus norvegicus [3]) was 103 mg/kg and the ID50 (Rattus norvegicus [2]) was “inactive”.
For `COc1ccc(C(=O)Nc2cc(C(=O)O)cc(C(=O)O)c2)cc1OC`, the ED50 (Rattus norvegicus [3]) was 116 mg/kg and the ID50 (Rattus norvegicus [2]) was “inactive”.
Compound `O=C(O)c1cc(NC(=O)c2ccc(-c3nn[nH]n3)cc2)cc(C(=O)O)c1` has an ED50 (Rattus norvegicus [3]) of 8.2 mg/kg and an ED50 (Rattus norvegicus [5]) of 1.2 mg/kg.
`O=C(O)c1ccc(NC(=O)c2ccc(-c3nn[nH]n3)cc2)cc1` gave an ED50 (Rattus norvegicus [3]) of 3.5 mg/kg and an ED50 (Rattus norvegicus [5]) of 2.3 mg/kg.
With `N#Cc1ccc(C(=O)Nc2ccc(C(=O)O)cc2C(=O)O)cc1` the ED50 (Rattus norvegicus [3]) was 66.3 mg/kg and the ED50 (Rattus norvegicus [5]) was 19.5 mg/kg.
`O=C(O)c1cc(NC(=O)c2cccc(Cl)c2)cc(C(=O)O)c1` was tested, and the ID50 (Rattus norvegicus [1]) was “inactive” and the ID50 (Rattus norvegicus [2]) was “inactive”.
`COc1ccc(/C=C/C(=O)Nc2ccccc2C(=O)O)cc1OC` [TRANILAST] was tested, and the ID50 (Rattus norvegicus [1]) was “inactive” and the ED50 (Rattus norvegicus [5]) was 3.6 mg/kg.
With `N#Cc1ccc(C(=O)Nc2cccc(C(=O)O)c2C(=O)O)cc1` the ED50 (Rattus norvegicus [3]) was 135 mg/kg and the ED50 (Rattus norvegicus [5]) was 15.8 mg/kg.
In the case of `CN(C(=O)c1ccc(-c2nn[nH]n2)cc1)c1ccc(-c2nn[nH]n2)cc1`, the ED50 (Rattus norvegicus [3]) is reported as 60 mg/kg and the ED50 (Rattus norvegicus [5]) is reported as 3.8 mg/kg.
`O=C(Nc1ccc(-c2nnn[nH]2)cc1)c1ccc(-c2nnn[nH]2)cc1` [ANDOLAST] showed an ED50 (Rattus norvegicus [3]) of 2.5 mg/kg, an ED50 (Rattus norvegicus [7]) of 9.4 mg/kg and an ED50 (Rattus norvegicus [8]) of 18.2 mg/kg. For the same compound, the ED50 (Rattus norvegicus [9]) was 23.9 mg/kg and the ED50 (Rattus norvegicus [6]) was 0.09 mg/kg.
`O=C(O)c1ccc(NC(=O)c2ccc([N+](=O)[O-])cc2)cc1` was tested, and the ID50 (Rattus norvegicus [1]) was “inactive” and the ID50 (Rattus norvegicus [2]) was “inactive”.
For `COc1cc(C(=O)Nc2cc(C(=O)O)cc(C(=O)O)c2)cc(OC)c1OC`, the ID50 (Rattus norvegicus [1]) was “inactive” and the ID50 (Rattus norvegicus [2]) was “inactive”.
For `N#Cc1ccc(C(=O)Nc2cccc(-c3nn[nH]n3)c2)cc1`, the ED50 (Rattus norvegicus [3]) was 21.4 mg/kg and the ID50 (Rattus norvegicus [2]) was “inactive”.
In the case of `O=C(O)c1cc(NC(=O)c2ccc(Cl)cc2)cc(C(=O)O)c1`, the ED50 (Rattus norvegicus [3]) is reported as 97.3 mg/kg and the ID50 (Rattus norvegicus [2]) is reported as “inactive”.
In the case of `CCCOc1ccc(C(=O)Nc2cc(C(=O)O)cc(C(=O)O)c2)cc1`, the ED50 (Rattus norvegicus [3]) is reported as 78 mg/kg and the ID50 (Rattus norvegicus [2]) is reported as “inactive”.
With `O=C(Nc1ccccc1)c1cccc(-c2nn[nH]n2)c1` the ED50 (Rattus norvegicus [3]) was 38.1 mg/kg and the ED50 (Rattus norvegicus [5]) was 4.5 mg/kg.
Compound `NC(=O)c1ccc(NC(=O)c2ccc(-c3nn[nH]n3)cc2)cc1` has an ED50 (Rattus norvegicus [3]) of 33 mg/kg and an ED50 (Rattus norvegicus [5]) of 2 mg/kg.
For `O=C(O)c1ccc(C(=O)Nc2cc(C(=O)O)cc(C(=O)O)c2)cc1`, the ED50 (Rattus norvegicus [3]) was 32.2 mg/kg and the ED50 (Rattus norvegicus [5]) was 2.1 mg/kg.
With `N#Cc1ccc(C(=O)Nc2cc(C(=O)O)ccc2C(=O)O)cc1` the ED50 (Rattus norvegicus [3]) was 26.8 mg/kg and the ED50 (Rattus norvegicus [5]) was 1.5 mg/kg.
For `N#Cc1cccc(C(=O)Nc2cc(C(=O)O)cc(C(=O)O)c2)c1`, the ED50 (Rattus norvegicus [3]) was 140 mg/kg and the ED50 (Rattus norvegicus [5]) was 5 mg/kg.
With `O=C(O)c1cc(NC(=O)c2cc(O)cc(O)c2)cc(C(=O)O)c1` the ED50 (Rattus norvegicus [3]) was 90.2 mg/kg and the ID50 (Rattus norvegicus [2]) was “inactive”.
In the case of `N#Cc1ccc(C(=O)Nc2cc(CO)cc(C(=O)O)c2)cc1`, the ID50 (Rattus norvegicus [1]) is reported as “inactive” and the ID50 (Rattus norvegicus [2]) is reported as “inactive”.
With `O=C(O)c1cc(NC(=O)c2ccc(O)cc2)cc(C(=O)O)c1` the ID50 (Rattus norvegicus [1]) was “inactive” and the ID50 (Rattus norvegicus [2]) was “inactive”.
`COc1cc(OC)cc(C(=O)Nc2cc(C(=O)O)cc(C(=O)O)c2)c1` was tested, and the ED50 (Rattus norvegicus [3]) was 108 mg/kg and the ID50 (Rattus norvegicus [2]) was “inactive”.
In the case of `N#Cc1ccc(NC(=O)c2ccc(-c3nn[nH]n3)cc2)cc1`, the ED50 (Rattus norvegicus [3]) is reported as 19.7 mg/kg and the ED50 (Rattus norvegicus [5]) is reported as 1.2 mg/kg.
In the case of `Cc1ccc(C(=O)Nc2cc(C(=O)O)cc(C(=O)O)c2)cc1`, the ID50 (Rattus norvegicus [1]) is reported as “inactive” and the ID50 (Rattus norvegicus [2]) is reported as “inactive”.
For `CCCc1c2oc(C(=O)O)cc(=O)c2cc2c(=O)cc(C(=O)O)n(CC)c12` [NEDOCROMIL], the ID50 (Rattus norvegicus [1]) was “inactive” and the ED50 (Rattus norvegicus [5]) was 1.3 mg/kg.
In the case of `O=C(Nc1ccc(-c2nn[nH]n2)cc1)c1cccc(-c2nn[nH]n2)c1`, the ED50 (Rattus norvegicus [3]) is reported as 0.6 mg/kg and the ED50 (Rattus norvegicus [5]) is reported as 0.05 mg/kg.
With `N#Cc1ccc(NC(=O)c2ccc(C(=O)O)cc2)cc1` the ID50 (Rattus norvegicus [1]) was “inactive” and the ID50 (Rattus norvegicus [2]) was “inactive”.
`O=C(Nc1cccc(-c2nn[nH]n2)c1)c1cccc(-c2nn[nH]n2)c1` gave an ED50 (Rattus norvegicus [3]) of 15.8 mg/kg and an ED50 (Rattus norvegicus [5]) of 1.6 mg/kg.
For `N#Cc1ccc(C(=O)Nc2cccc(C(=O)O)c2)cc1`, the ID50 (Rattus norvegicus [1]) was “inactive” and the ID50 (Rattus norvegicus [2]) was “inactive”.
`O=C(O)c1cc(NC(=O)c2ccc(C(F)(F)F)cc2)cc(C(=O)O)c1` was tested, and the ID50 (Rattus norvegicus [1]) was “inactive” and the ID50 (Rattus norvegicus [2]) was “inactive”.
Work on `N#Cc1ccc(C(=O)Nc2ccc(-c3nn[nH]n3)cc2)cc1` yielded an ED50 (Rattus norvegicus [3]) of 54.4 mg/kg and an ED50 (Rattus norvegicus [5]) of 2.4 mg/kg.
With `N#Cc1ccc(C(=O)Nc2cc(C(N)=O)cc(C(=O)O)c2)cc1` the ED50 (Rattus norvegicus [3]) was 87.2 mg/kg and the ED50 (Rattus norvegicus [5]) was 5.7 mg/kg.
`O=C([O-])c1cc(=O)c2c(OCC(O)COc3cccc4oc(C(=O)[O-])cc(=O)c34)cccc2o1.[Na+].[Na+]` [CROMOLYN SODIUM] showed an ED50 (Rattus norvegicus [3]) of 50.8 mg/kg and an ED50 (Rattus norvegicus [5]) of 1.5 mg/kg.
With `O=C(Nc1ccccc1-c1nn[nH]n1)c1ccc(-c2nn[nH]n2)cc1` the ED50 (Rattus norvegicus [3]) was 6.1 mg/kg and the ED50 (Rattus norvegicus [5]) was 1.5 mg/kg.
